# Source: ChEMBL document CHEMBL1949633, “Novel morpholine ketone analogs as potent histamine H3 receptor inverse agonists with wake activity” (Bioorg Med Chem Lett, 2012)
# Calls of active or inactive are those of the source. The rule behind the calls is not given here.
# Legend:
# [1] = target: Histamine H3 receptor (Rattus norvegicus, UniProt Q9QYN8); assay: Displacement of [3H]NAMH from rat histamine H3 receptor
# In short: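 Radioligand binding with [3H]NAMH in membranes from cells transfected with human or rat H3 receptor. Ki values averaged from at least two determinations; assay-to-assay variation typically within 2.5-fold.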
# [2] = Drug uptake in rat brain at 10 mg/kg, ip measured after 1 hr; format: ADME, organism-based; design: dose 10 mg/kg, route intraperitoneal; conditions: read-out: Drug uptake
# In short: (§1)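 Male-unspecified rats dosed 10 mg/kg ip in 0.5% methylcellulose, 0.2% Tween 80 in water; brain concentration (ng/g) measured at 1, 4, 6 and 24 h post dose. Brain-to-plasma ratio taken at 1 h.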
# [3] = Drug uptake in rat brain at 10 mg/kg, ip measured after 4 hrs; format: ADME, organism-based; design: dose 10 mg/kg, route intraperitoneal; conditions: read-out: Drug uptake; in short: as §1
# [4] = Drug uptake in rat brain at 10 mg/kg, ip measured after 6 hrs; format: ADME, organism-based; design: dose 10 mg/kg, route intraperitoneal; conditions: read-out: Drug uptake; in short: as §1
# [5] = tested on: Brain; assay: Drug uptake in rat brain at 10 mg/kg, ip measured after 24 hrs; format: ADME, organism-based; design: dose 10 mg/kg, route intraperitoneal; conditions: in vivo; in short: as §1
# [6] = Half life in human liver microsomes; format: ADME, Microsome
# [7] = target: Histamine H3 receptor (Homo sapiens, UniProt Q9Y5N1); assay: Displacement of [3H]NAMH from human histamine H3 receptor
# [8] = Half life in rat liver microsomes; format: ADME, Microsome
# [9] = Half life in dog liver microsomes; format: ADME, Canis lupus familiaris, Microsome
# [10] = Half life in mouse liver microsomes; format: ADME, Microsome
# [11] = Aqueous solubility of the compound at pH 7.4; format: physicochemical; conditions: aqueous medium
# [12] = target: Sigma non-opioid intracellular receptor 1 (Homo sapiens) (UniProt Q99720); assay: Inhibition of human sigma 1 receptor at 10 uM
# In short: (§2)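 Selectivity panel of 70 GPCRs, ion channels and enzymes run by a contract screening service; percent inhibition at 10 µM test concentration.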
# [13] = target: Nischarin (Rattus norvegicus) (UniProt Q4G017); assay: Inhibition of rat imidazoline I2 receptor at 10 uM; in short: as §2
# [14] = target: T1, Cytochrome P450 1A2 (Homo sapiens, UniProt P05177); assay: Inhibition of CYP1A2; format: ADME
# T1 sequence (P05177 whole entry): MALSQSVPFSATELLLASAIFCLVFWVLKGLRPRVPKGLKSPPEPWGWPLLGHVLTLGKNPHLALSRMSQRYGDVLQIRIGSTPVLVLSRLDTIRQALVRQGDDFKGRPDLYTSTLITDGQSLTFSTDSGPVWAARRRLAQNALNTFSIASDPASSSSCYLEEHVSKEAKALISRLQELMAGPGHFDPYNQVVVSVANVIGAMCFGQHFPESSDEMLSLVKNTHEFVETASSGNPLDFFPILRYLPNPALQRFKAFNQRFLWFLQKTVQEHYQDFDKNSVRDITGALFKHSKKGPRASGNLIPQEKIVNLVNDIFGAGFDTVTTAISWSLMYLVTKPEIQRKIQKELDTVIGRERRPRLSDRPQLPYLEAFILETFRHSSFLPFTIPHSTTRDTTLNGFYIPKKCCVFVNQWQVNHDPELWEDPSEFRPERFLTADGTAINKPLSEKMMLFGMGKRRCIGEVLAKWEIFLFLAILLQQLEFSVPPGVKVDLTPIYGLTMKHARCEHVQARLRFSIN
# [15] = target: Cytochrome P450 2C9 (Homo sapiens, UniProt P11712); assay: Inhibition of CYP2C9; format: ADME
# [16] = target: Cytochrome P450 2C19 (Homo sapiens, UniProt P33261); assay: Inhibition of CYP2C19; format: ADME
# [17] = target: Cytochrome P450 2D6 (Homo sapiens, UniProt P10635); assay: Inhibition of CYP2D6; format: ADME
# [18] = target: Cytochrome P450 3A4 (Homo sapiens, UniProt P08684); assay: Inhibition of CYP3A4; format: ADME
# [19] = tested on: Rattus norvegicus; assay: AUC (0 to 6 hrs) in rat at 5 mg/kg, po; format: ADME, organism-based, Plasma; design: time < 6 hr, dose 5 mg/kg, route oral; conditions: in vivo
# [20] = Oral bioavailability in rat at 5 mg/kg; format: ADME, organism-based; conditions: in vivo
# In short: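 Rats received 5 mg/kg po in 50% Tween 80, 40% propylene carbonate and 10% propylene glycol. The iv comparison dose was formulated in 3% DMSO, 30% solutol and 67% phosphate-buffered saline.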
# [21] = Ratio of drug uptake in rat brain to plasma at 10 mg/kg, ip measured after 1 hr; format: ADME, organism-based; design: dose 10 mg/kg, route intraperitoneal; conditions: read-out: BPR; in short: as §1
# [22] = tested on: Rattus norvegicus; assay: Effect on sleep-awake cycle in ip dosed EEG/EMG Sprague-Dawley rat model assessed as wake promotion after 4 hrs; format: functional, organism-based
# [23] = tested on: Rattus norvegicus; assay: Effect on sleep-awake cycle in ip dosed EEG/EMG Sprague-Dawley rat model assessed as wake promotion time at 10 mg/kg, ip (reference value: 101 +/- 7 mins); format: functional; conditions: route intraperitoneal
# [24] = tested on: Rattus norvegicus; assay: Effect on sleep-awake cycle in ip dosed EEG/EMG Sprague-Dawley rat model assessed as wake promotion time at 30 mg/kg, ip (reference value: 101 +/- 7 mins); format: functional; conditions: route intraperitoneal
# [25] = tested on: Rattus norvegicus; assay: Effect on sleep-awake cycle in ip dosed EEG/EMG Sprague-Dawley rat model assessed as wake promotion time at 60 mg/kg, ip (reference value: 101 +/- 7 mins); format: functional; conditions: route intraperitoneal
# [26] = tested on: Rattus norvegicus; assay: Effect on sleep-awake cycle in EEG/EMG Sprague-Dawley rat model assessed as wake promotion at 60 mg/kg, ip after 4 hrs; format: functional; conditions: route intraperitoneal
# [27] = tested on: Rattus norvegicus; assay: Effect on sleep-awake cycle in EEG/EMG Sprague-Dawley rat model assessed as wake promotion at 60 mg/kg, ip after 4 hrs relative to control; format: functional; conditions: route intraperitoneal
# In short: (§3)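 Male Sprague Dawley rats were surgically implanted for chronic EEG and EMG recording and dosed ip at 10, 30 or 60 mg/kg or with vehicle. Line 2 is read as cumulative time awake over 4 h post-dose (4 h AUC), or percent time awake. Line 1 is theta-range EEG power (~6–9 Hz, FFT amplitude) at 1 h. n = 7-8/group; Dunnett's test versus vehicle.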
# [28] = tested on: Rattus norvegicus; assay: Effect on sleep-awake cycle in EEG/EMG Sprague-Dawley rat model assessed as increase in slow-wave sleep at 30 mg/kg, ip after 4 hrs; format: functional, organism-based; design: dose 30 mg/kg
# [29] = tested on: Rattus norvegicus; assay: Effect on sleep-awake cycle in EEG/EMG Sprague-Dawley rat model assessed as increase in slow-wave sleep at 60 mg/kg, ip after 4 hrs; format: functional, organism-based; design: dose 60 mg/kg
# [30] = tested on: Rattus norvegicus; assay: Effect on sleep-awake cycle in EEG/EMG Sprague-Dawley rat model assessed as increase in rapid eye movement sleep at 30 mg/kg, ip after 4 hrs; format: functional, organism-based; design: dose 30 mg/kg
# [31] = tested on: Rattus norvegicus; assay: Effect on sleep-awake cycle in EEG/EMG Sprague-Dawley rat model assessed as increase in rapid eye movement sleep at 60 mg/kg, ip after 4 hrs; format: functional, organism-based; design: dose 60 mg/kg
# [32] = tested on: Rattus norvegicus; assay: Effect on sleep-awake cycle in EEG/EMG Sprague-Dawley rat model assessed as sleep rebound at 10 to 60 mg/kg, ip up to 22 hrs; format: functional, organism-based
# [33] = tested on: Rattus norvegicus; assay: Toxicity in EEG/EMG Sprague-Dawley rat model assessed as adverse EEG activity at 10 to 60 mg/kg, ip; format: organism-based; design: dose 10-60 mg/kg, route intraperitoneal; conditions: in vivo
# [34] = tested on: Rattus norvegicus; assay: Effect on sleep-awake cycle in EEG/EMG Sprague-Dawley rat model assessed as increase in EEG theta range at 30 to 60 mg/kg, ip after 1 hr; format: functional; conditions: dose mg/kg 30-60; route intraperitoneal; in short: as §3
# [35] = tested on: Rattus norvegicus; assay: Effect on sleep-awake cycle in EEG/EMG Sprague-Dawley rat model assessed as change in EEG theta frequency at 30 to 60 mg/kg, ip after 1 hr; format: functional, organism-based
# Chain of Histamine H3 receptor (Homo sapiens, UniProt Q9Y5N1) (Q9Y5N1 whole entry): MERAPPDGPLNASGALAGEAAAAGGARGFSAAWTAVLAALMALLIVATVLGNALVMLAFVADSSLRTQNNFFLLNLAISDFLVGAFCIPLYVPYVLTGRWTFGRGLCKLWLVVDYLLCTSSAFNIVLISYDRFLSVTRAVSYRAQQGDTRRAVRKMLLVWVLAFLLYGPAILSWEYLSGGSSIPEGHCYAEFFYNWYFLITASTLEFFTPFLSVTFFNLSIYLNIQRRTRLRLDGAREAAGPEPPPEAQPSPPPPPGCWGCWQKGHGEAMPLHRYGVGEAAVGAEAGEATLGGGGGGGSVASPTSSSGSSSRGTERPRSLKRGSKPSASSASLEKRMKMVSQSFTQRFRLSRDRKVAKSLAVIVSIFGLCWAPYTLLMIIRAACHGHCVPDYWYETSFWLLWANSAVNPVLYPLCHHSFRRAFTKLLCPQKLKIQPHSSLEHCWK
# Chain of Histamine H3 receptor (Rattus norvegicus, UniProt Q9QYN8) (Q9QYN8 whole entry): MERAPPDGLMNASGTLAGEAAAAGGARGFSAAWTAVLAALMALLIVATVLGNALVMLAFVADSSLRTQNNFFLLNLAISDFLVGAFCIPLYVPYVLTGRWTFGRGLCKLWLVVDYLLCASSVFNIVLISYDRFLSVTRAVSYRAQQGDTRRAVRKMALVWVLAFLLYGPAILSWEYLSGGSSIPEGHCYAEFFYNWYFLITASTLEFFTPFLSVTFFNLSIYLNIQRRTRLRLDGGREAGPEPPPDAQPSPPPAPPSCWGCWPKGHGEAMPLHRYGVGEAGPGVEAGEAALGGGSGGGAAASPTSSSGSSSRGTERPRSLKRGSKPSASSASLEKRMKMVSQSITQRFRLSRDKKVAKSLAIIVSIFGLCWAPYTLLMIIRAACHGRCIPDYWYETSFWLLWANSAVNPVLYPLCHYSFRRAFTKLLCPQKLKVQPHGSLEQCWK
# Chain of Cytochrome P450 3A4 (P08684 whole entry): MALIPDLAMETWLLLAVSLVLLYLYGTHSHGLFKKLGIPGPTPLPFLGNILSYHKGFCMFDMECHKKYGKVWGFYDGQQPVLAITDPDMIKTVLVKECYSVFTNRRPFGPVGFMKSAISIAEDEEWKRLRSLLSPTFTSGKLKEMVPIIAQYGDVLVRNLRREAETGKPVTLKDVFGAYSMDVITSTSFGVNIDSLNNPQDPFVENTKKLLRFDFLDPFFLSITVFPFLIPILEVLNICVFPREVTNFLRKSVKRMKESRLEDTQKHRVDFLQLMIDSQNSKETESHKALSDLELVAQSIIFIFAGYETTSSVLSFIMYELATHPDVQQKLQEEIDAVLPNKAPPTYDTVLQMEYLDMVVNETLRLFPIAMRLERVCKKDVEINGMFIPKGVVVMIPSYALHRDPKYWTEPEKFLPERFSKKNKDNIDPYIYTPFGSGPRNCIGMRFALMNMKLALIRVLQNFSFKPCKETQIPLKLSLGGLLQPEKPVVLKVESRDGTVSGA
# Chain of Cytochrome P450 2C19 (P33261 whole entry): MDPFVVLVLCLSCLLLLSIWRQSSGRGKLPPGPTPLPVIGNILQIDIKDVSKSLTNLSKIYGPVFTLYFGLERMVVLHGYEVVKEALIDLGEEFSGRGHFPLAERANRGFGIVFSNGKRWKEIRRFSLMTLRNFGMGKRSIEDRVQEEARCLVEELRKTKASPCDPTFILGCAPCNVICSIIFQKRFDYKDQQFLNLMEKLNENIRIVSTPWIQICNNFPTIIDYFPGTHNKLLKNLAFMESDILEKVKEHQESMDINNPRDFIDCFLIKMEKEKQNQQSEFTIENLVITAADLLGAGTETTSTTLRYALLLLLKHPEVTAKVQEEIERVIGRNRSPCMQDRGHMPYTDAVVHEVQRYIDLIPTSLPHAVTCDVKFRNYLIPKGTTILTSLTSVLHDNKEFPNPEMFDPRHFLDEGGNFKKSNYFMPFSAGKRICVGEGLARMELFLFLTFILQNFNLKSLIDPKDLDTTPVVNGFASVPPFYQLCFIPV
# Chain of Sigma non-opioid intracellular receptor 1 (Homo sapiens) (Q99720 whole entry): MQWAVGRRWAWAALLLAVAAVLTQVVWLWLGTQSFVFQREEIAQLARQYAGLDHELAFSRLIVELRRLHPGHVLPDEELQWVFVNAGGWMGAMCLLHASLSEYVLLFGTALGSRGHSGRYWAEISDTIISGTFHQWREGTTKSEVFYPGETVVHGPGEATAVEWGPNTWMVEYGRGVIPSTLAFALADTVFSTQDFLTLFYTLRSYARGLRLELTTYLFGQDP
# Chain of Cytochrome P450 2D6 (P10635 whole entry): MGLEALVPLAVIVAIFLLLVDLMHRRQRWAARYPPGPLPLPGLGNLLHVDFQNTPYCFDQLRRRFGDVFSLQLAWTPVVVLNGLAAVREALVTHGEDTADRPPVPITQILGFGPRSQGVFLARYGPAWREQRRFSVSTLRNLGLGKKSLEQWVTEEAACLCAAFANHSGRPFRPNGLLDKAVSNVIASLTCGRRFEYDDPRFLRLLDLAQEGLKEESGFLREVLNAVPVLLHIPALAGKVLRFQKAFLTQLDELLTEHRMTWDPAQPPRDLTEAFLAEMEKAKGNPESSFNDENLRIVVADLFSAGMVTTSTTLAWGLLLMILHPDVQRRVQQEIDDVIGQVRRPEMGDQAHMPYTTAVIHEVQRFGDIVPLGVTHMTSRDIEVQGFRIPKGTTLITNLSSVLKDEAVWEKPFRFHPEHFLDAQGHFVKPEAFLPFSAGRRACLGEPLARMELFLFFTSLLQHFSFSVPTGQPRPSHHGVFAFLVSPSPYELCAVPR
# Chain of Nischarin (Rattus norvegicus) (Q4G017 whole entry): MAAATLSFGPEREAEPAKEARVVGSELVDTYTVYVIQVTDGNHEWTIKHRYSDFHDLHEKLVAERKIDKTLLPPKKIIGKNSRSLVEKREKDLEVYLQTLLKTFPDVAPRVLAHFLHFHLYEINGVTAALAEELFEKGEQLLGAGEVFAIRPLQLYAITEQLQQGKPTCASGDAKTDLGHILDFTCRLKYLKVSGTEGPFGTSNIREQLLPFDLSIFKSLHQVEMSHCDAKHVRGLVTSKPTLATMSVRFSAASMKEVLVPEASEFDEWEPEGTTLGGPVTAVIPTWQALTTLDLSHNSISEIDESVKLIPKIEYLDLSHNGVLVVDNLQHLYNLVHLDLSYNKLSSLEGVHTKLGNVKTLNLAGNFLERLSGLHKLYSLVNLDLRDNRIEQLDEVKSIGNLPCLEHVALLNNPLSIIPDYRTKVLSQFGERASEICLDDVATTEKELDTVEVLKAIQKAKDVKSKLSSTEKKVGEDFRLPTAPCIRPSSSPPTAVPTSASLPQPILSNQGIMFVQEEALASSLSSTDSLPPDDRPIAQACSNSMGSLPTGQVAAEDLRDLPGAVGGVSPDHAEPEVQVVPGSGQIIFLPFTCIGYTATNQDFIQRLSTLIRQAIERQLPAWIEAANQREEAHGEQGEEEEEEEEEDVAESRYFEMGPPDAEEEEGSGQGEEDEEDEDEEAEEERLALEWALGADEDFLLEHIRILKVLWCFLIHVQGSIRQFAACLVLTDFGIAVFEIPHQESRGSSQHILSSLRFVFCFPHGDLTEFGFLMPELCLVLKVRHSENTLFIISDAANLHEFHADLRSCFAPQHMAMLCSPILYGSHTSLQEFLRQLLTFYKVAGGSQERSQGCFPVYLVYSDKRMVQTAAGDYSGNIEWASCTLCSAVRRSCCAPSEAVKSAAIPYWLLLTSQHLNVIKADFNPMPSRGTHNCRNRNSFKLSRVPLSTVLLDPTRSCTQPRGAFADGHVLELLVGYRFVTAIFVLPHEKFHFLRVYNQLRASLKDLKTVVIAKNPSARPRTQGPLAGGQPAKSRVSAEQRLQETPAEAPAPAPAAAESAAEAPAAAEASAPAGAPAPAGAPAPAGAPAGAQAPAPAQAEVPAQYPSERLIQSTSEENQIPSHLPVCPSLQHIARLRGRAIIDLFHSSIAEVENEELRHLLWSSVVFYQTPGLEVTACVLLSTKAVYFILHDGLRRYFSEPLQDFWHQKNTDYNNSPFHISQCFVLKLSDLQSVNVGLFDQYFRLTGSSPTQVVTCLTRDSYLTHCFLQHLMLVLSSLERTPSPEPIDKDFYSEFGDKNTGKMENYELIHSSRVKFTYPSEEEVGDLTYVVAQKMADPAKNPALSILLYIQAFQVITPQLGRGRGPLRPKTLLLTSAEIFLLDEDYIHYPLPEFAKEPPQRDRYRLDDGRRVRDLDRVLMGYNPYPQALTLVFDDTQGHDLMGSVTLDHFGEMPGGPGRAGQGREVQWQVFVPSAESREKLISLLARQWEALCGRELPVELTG
# Chain of Cytochrome P450 2C9 (P11712 whole entry): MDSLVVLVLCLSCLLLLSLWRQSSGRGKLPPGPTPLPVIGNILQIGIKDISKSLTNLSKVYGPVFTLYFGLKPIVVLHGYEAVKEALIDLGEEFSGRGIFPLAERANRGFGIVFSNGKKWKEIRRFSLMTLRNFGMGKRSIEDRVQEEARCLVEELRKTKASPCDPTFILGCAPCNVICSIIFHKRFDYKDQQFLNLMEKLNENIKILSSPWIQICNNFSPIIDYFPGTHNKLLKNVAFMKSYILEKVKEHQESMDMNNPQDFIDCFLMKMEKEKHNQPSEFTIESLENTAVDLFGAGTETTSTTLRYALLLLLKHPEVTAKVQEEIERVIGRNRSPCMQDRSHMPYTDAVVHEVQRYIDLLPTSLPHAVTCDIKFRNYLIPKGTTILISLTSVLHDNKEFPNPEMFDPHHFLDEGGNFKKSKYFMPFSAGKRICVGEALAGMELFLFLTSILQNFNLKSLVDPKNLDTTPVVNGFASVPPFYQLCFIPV
structure (smiles),measurement,setting,value
CC1CCCN1CCCOc1ccc(C(=O)CN2CCOCC2)cc1 (racemic),Ki,[1],0.056 µM
same,concentration at 1 h,[2],3930 ng/g
same,concentration at 4 h,[3],1610 ng/g
same,concentration at 6 h,[4],955 ng/g
same,Drug uptake,[5],Not Active
C[C@@H]1CCCN1CCCOc1ccc(C(=O)C(C)(C)N2CCOCC2)cc1,half-life,[6],8 min
same,Ki,[1],0.033 µM
same,Ki,[7],0.009 µM
same,half-life,[8],9 min
same,half-life,[9],10 min
same,half-life,[10],> 40 min
COC[C@@H]1CCCN1CCCOc1ccc(C(=O)CN2CCOCC2)cc1,Ki,[1],> 3 µM
same,Ki,[7],> 3 µM
C[C@H]1CCCN1CCCOc1ccc(C(=O)CN2CCOCC2)cc1,Ki,[1],0.885 µM
O=C(CN1CCCCC1)c1ccc(OCCCN2CCCC2)cc1,Ki,[1],0.174 µM
same,Ki,[7],0.032 µM
CC1(C)CCCN1CCCOc1ccc(C(=O)CN2CCOCC2)cc1,Ki,[1],> 1 µM
same,Ki,[7],> 1 µM
C[C@@H]1CN(CC(=O)c2ccc(OCCCN3CCC[C@H]3C)cc2)C[C@H](C)O1,Ki,[1],0.078 µM
same,Ki,[7],0.01 µM
COC[C@H]1CCCN1CCCOc1ccc(C(=O)CN2CCOCC2)cc1,Ki,[1],> 3 µM
same,Ki,[7],1.17 µM
O=C(CN1CCOCC1)c1ccc(OCCCN2CCCC2)cc1,Ki,[1],0.594 µM
same,Ki,[7],0.106 µM
O=C(CN1CCOCC1)c1ccc(OCCCN2CCCCC2)cc1,Ki,[1],0.44 µM
same,Ki,[7],0.066 µM
C[C@@H]1CCCN1CCCOc1ccc(C(=O)CN2CCOCC2)cc1,Ki,[1],0.05 µM
same,solubility,[11],> 145 µg/mL
same,inhibition,[12],78%
same,inhibition,[13],67%
same,IC50,[14],> 30 µM
same,IC50,[15],> 30 µM
same,IC50,[16],> 30 µM
same,IC50,[17],> 30 µM
same,IC50,[18],> 30 µM
same,AUC,[19],109 ng·h/mL
same,bioavailability,[20],14%
same,concentration at 1 h,[2],3770 ng/g
same,Kp at 1 h,[21],30.7
same,Activity,[22],Dose-dependent effect
same,Time,[23],118 min
same,Time,[24],163 min
same,Time,[25],222 min
same,Activity,[26],93%
same,fold change (FC),[27],2.2
same,Activity,[28],Active
same,Activity,[29],Active
same,Activity,[30],Active
same,Activity,[31],Active
same,Activity,[32],inactive
same,Activity,[33],Non-toxic
same,fold change (FC),[34],2
same,Activity,[35],inactive
CC(C(=O)c1ccc(OCCCN2CCC[C@H]2C)cc1)N1CCOCC1 (stereo partly specified),half-life,[6],> 40 min
same,Ki,[1],0.105 µM
same,Ki,[7],0.008 µM
same,half-life,[8],> 40 min
same,half-life,[9],> 40 min
same,half-life,[10],> 40 min
Cc1cc(OCCCN2CCC[C@H]2C)ccc1C(=O)CN1CCOCC1,Ki,[1],0.244 µM
same,Ki,[7],0.019 µM
